Measurements from ChEMBL document CHEMBL2311381, “Synthesis and biological activity of aminophthalazines and aminopyridazines as novel inhibitors of PGE2 production in cells” (Bioorg Med Chem Lett, 2013).
Activity calls are given as the source filed them. The rule behind the calls is not given here.

Assays:
[1] = (§1) Inhibition of IL-1beta-induced PGE2 production in human HCA-7 cells at 1 uM after 72 hrs by EIA; type: functional; settings: HCA-7, 72 h
Procedure, shortened: (§2)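 HCA-7 colon cancer cells were grown overnight in DMEM/10% FBS, then serum-starved for 18 h. They were stimulated with 10 ng/ml IL-1β together with compound (DMSO solution) in serum-free medium for 72 h. PGE2 in the supernatant was measured by EIA. Single-concentration screening was at 1 µM, giving % reduction ± SD (n = 3). EC50 values came from increasing concentrations. Celecoxib served as the positive control.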

[2] = target: T1, Prostaglandin G/H synthase 2 (Homo sapiens, UniProt P35354); assay: (§3) Inhibition of COX-2 (unknown origin) at 5 uM; settings: 5 µM
T1 sequence (P35354 whole entry): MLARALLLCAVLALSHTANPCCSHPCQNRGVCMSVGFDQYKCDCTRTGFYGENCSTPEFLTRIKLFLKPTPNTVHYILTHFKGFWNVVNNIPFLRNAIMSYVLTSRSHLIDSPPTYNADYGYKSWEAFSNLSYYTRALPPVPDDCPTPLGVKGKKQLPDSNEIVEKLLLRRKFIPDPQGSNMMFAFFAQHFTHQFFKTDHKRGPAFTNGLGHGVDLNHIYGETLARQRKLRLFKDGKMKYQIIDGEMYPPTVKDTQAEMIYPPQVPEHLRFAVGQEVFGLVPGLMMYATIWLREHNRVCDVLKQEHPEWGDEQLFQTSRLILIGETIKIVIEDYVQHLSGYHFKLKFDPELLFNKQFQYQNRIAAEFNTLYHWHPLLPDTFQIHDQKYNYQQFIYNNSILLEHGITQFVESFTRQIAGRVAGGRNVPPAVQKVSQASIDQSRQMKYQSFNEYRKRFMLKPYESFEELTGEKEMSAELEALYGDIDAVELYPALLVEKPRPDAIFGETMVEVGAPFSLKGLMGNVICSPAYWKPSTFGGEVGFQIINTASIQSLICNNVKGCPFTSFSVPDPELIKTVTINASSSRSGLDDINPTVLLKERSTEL
Procedure, shortened: (§4)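 Cell-free COX-2 activity measured with a fluorescent COX inhibitor screening kit, run per the kit instructions. Compounds were tested at 5 µM. Results are given as % inhibition ± SD (n = 3). Celecoxib served as the positive control. Dose-response curves were not run.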

[3] = Inhibition of IL-1beta-induced PGE2 production in human HCA-7 cells after 72 hrs by EIA; type: functional, cell-based; settings: HCA-7, 72 h; procedure, shortened: as §2
[4] = target: HCA-7 cells (Homo sapiens); assay: Inhibition of PGE2 production in human HCA-7 cells
[5] = target: T2, COX-2 (Prostaglandin G/H synthase 2) (Homo sapiens, UniProt P35354); assay: as §3; procedure, shortened: as §4
T2 sequence (P35354 whole entry): T1 sequence (P35354 whole entry)

HCA-7 = assay: as §1; type: functional; procedure, shortened: as §2

SMILES | inhibition at 1 µM [1] | inhibition (INH) [2] | EC50 [3] | EC50 [4] | inhibition at 5 µM [5] | inhibition (HCA-7)
Oc1ccc(Nc2nnc(-c3ccccc3)c3ccccc23)cc1 | 26.7% | – | – | – | – | –
Cc1ccc(Nc2nnc(-c3ccccc3Cl)c3ccccc23)cc1 | 97.2% | Not Active | 380 nM | – | – | –
Clc1ccc(-c2csc(Nc3ccc(Oc4ccccc4)cc3)n2)cc1 | – | – | 330 nM | 330 nM | – | –
Cc1ccc(Nc2ccc(-c3ccccc3)nn2)cc1 | 62.5% | – | – | – | – | –
CCc1ccc(Nc2nnc(-c3ccc(OC)cc3)c3ccccc23)cc1 | 85% | Not Active | 930 nM | – | – | –
COc1ccc(-c2nnc(Nc3ccc(C)cc3)c3ccccc23)cc1 | 98.3% | Not Active | 32 nM | – | – | –
CCOC(=O)c1ccc(Nc2nnc(-c3ccccc3)c3ccccc23)cc1 | 18.4% | – | – | – | – | –
Cc1ccc(Nc2nnc(-c3cccc(-c4ccccc4)c3)c3ccccc23)cc1 | 84.2% | Not Active | 540 nM | – | – | –
COc1ccc(-c2nnc(Nc3ccccc3)c3ccccc23)cc1 | 97.3% | – | 20 nM | – | 3% | –
Cc1ccc(Nc2nnc(-c3ccccc3)c3ccccc23)cc1 | 98.9% | – | 31 nM | – | 23% | –
COc1ccc(N(C)c2nnc(-c3ccccc3)c3ccccc23)cc1 | 92.4% | – | 220 nM | – | 21.4% | –
Cc1ccc(Nc2nnc(-c3cccc(Cl)c3)c3ccccc23)cc1 | 75.2% | Not Active | 860 nM | – | – | –
COc1ccc(-c2nnc(Nc3ccc(OCC(N)=O)cc3)c3ccccc23)cc1 | – | – | – | – | – | inactive
COc1ccc(-c2nnc(Nc3cccc(C)c3)c3ccccc23)cc1 | 87.5% | Not Active | 640 nM | – | – | –
Cc1ccc(Nc2nnc(-c3ccc4c(c3)OCO4)c3ccccc23)cc1 | 59% | – | – | – | – | –
COc1ccc(-c2nnc(N(C)c3ccc(C)cc3)c3ccccc23)cc1 | 87% | Not Active | 50 nM | – | – | –
NS(=O)(=O)c1ccc(Nc2nnc(-c3ccccc3)c3ccccc23)cc1 | – | – | – | – | – | inactive
Cc1cccc(Nc2nnc(-c3ccccc3)c3ccccc23)c1 | 74.1% | Not Active | 760 nM | – | – | –
COc1ccc(-c2ccc(Nc3ccc(C)cc3)nn2)cc1 | 49% | – | – | – | – | –
COc1ccc(-c2nnc(Nc3ccc(Oc4ccccc4)cc3)c3ccccc23)cc1 | 92.6% | Not Active | 90 nM | – | – | –
Cc1ccc(Nc2nnc(-c3cncnc3)c3ccccc23)cc1 | 15.1% | – | – | – | – | –
Cc1ccc(Nc2nnc(-c3ccc(OC(C)C)cc3)c3ccccc23)cc1 | 76.7% | Not Active | 700 nM | – | – | –
CCOc1ccc(-c2nnc(Nc3ccc(C)cc3)c3ccccc23)cc1 | 75.3% | Not Active | 570 nM | – | – | –
Clc1cccc(Nc2nnc(-c3ccccc3)c3ccccc23)c1 | 79.4% | – | 500 nM | – | 10.1% | –
Cc1ccc(Nc2nnc(-c3ccc(N(C)C)cc3)c3ccccc23)cc1 | 94.4% | – | 420 nM | – | 14.2% | –
COc1cccc(-c2nnc(Nc3ccc(C)cc3)c3ccccc23)c1 | 62% | – | – | – | – | –
c1ccc(Oc2ccc(Nc3nnc(-c4ccccc4)c4ccccc34)cc2)cc1 | 71.2% | Not Active | – | – | – | –
COc1ccccc1-c1nnc(Nc2ccc(C)cc2)c2ccccc12 | 77.2% | Not Active | 590 nM | – | – | –
COc1ccc(Nc2nnc(-c3ccc(C(=O)NCCO)cc3)c3ccccc23)cc1 | 39.2% | – | – | – | – | –
